In ChEMBL document CHEMBL2016547, “An efficient and convenient microwave-assisted chemical synthesis of (thio)xanthones with additional in vitro and in silico characterization” (Bioorg Med Chem, 2012) one finds MIC and IC50 data, which are given here for 17 compounds.

≈ marks a conversion by molar mass, not a printed value. Some results are limits rather than exact numbers.

The test system of experiment [1] is Streptococcus pneumoniae. In words: Antibacterial activity against Streptococcus pneumoniae ATCC 49619 after 20 to 22 hrs by broth microdilution method. It counts as functional. The essentials: (§1)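 CLSI broth microdilution MIC. Twofold compound dilutions spanned 128-0.5 µg/mL, with azithromycin as comparator. Streptococci were grown on Columbia agar with 5% sheep blood, and their broth used 5% horse serum instead of lysed blood. H. influenzae was grown on Mueller-Hinton chocolate agar and staphylococci on Mueller-Hinton agar. Direct colony suspension gave 5x10⁴ CFU/well. Plates were read visually after 20-22 h at 37°C in ambient air.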
For orientation: Dilution methods test growth across graded concentrations, often in twofold steps.

Experiment [2] concerns Streptococcus pyogenes. The experiment is described as follows: Antibacterial activity against Streptococcus pyogenes ATCC 700294 after 20 to 22 hrs by broth microdilution method. It counts as functional. The following applies: M1 GAS. The essentials:
as §1

Experiment [3] concerns Staphylococcus aureus. The experiment is described as follows: Antibacterial activity against Staphylococcus aureus ATCC 29213 after 20 to 22 hrs by broth microdilution method. It counts as functional. A digest of the protocol:
as §1

The subject of experiment [4] is HepG2. In words: Cytotoxicity against human HepG2 cells assessed as NADH level after overnight incubation by MTS assay. In kind it is cell-based. A digest of the protocol: (§2)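 Cells were maintained in RPMI 1640 with 10% FBS at 37°C under 5% CO₂. Compounds were twofold serially diluted across 100-0.2 µM, and 5x10⁴ cells/well were added and incubated overnight at 37°C, 5% CO₂. MTS reagent was then added for 1 h under the same conditions, and absorbance was read at 490 nm.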
In general terms: Formazan colour is commonly taken as a measure of viable cells.

Experiment [5] relates to Moraxella catarrhalis. The experiment is described as follows: Antibacterial activity against Moraxella catarrhalis ATCC 23246 after 20 to 22 hrs by broth microdilution method. In kind it is functional. A digest of the protocol: as §1
In experiment [6] the test system is Jurkat. The experiment is described as follows: Cytotoxicity against human Jurkat T cells assessed as NADH level after overnight incubation by MTS assay. In kind it is cell-based. A digest of the protocol: as §2
Experiment [7] has as its system Escherichia coli. The experiment is described as follows: Antibacterial activity against Escherichia coli ATCC 25922 after 20 to 22 hrs by broth microdilution method. In kind it is functional. A digest of the protocol: as §1
Experiment [8] deals with Haemophilus influenzae. The experiment is described as follows: Antibacterial activity against Haemophilus influenzae ATCC 49247 after 20 to 22 hrs by broth microdilution method. In kind it is functional. A digest of the protocol: as §1

One may read the IC50 as the concentration at which inhibition is half-maximal.

As to `CC(=O)Oc1ccc2c(=O)c3c(OC(C)=O)cccc3oc2c1`, the MIC in experiment [1] is more than 128 µg/mL; in experiment [2], more than 128 µg/mL; in experiment [3], 64 µg/mL (≈ 205 µM); in experiment [5], 16 µg/mL (≈ 51.2 µM); in experiment [7], more than 128 µg/mL; in experiment [8], 128 µg/mL (≈ 410 µM). Besides, the figures for the IC50 in experiment [4] and in experiment [6] were 90 µM and more than 100 µM, respectively.

With `O=c1c2ccccc2sc2cc(O)cc(O)c12`, the MIC is more than 128 µg/mL in experiment [1]; more than 128 µg/mL in experiment [2]; 16 µg/mL (≈ 65.5 µM) in experiment [3]; 8 µg/mL (≈ 32.8 µM) in experiment [5]; more than 128 µg/mL in experiment [7]; 16 µg/mL (≈ 65.5 µM) in experiment [8]. The IC50 in experiment [4] and in experiment [6] was more than 100 µM throughout.

With `O=c1c2c(O)cccc2oc2cc(O)cc(O)c12`, the MIC in experiment [1] is 128 µg/mL (≈ 524 µM); in experiment [2], more than 128 µg/mL; in experiment [3], 8 µg/mL (≈ 32.8 µM); in experiment [5], 8 µg/mL (≈ 32.8 µM); in experiment [7], more than 128 µg/mL; in experiment [8] it was 16 µg/mL (≈ 65.5 µM). In addition, the IC50 in experiment [4] worked out at 90 µM; in experiment [6], 83 µM.

With `O=c1c2cc(O)ccc2oc2cc(O)cc(O)c12`, the MIC in experiment [1] was more than 128 µg/mL; in experiment [2], more than 128 µg/mL; in experiment [3] it was 128 µg/mL (≈ 524 µM); in experiment [5] it was 128 µg/mL (≈ 524 µM); in experiment [7], more than 128 µg/mL; in experiment [8], more than 128 µg/mL. Also, the IC50 in experiment [4] and in experiment [6] was more than 100 µM throughout.

With `CC(=O)Oc1cc(OC(C)=O)c2c(=O)c3ccccc3oc2c1`, the MIC was more than 128 µg/mL in experiment [1]; more than 128 µg/mL in experiment [2]; 128 µg/mL (≈ 410 µM) in experiment [3]; 32 µg/mL (≈ 102 µM) in experiment [5]; more than 128 µg/mL in experiment [7]; 128 µg/mL (≈ 410 µM) in experiment [8]. Moreover, the IC50 in experiment [4] and in experiment [6] was more than 100 µM throughout.

On to `CC(=O)Oc1ccc2c(=O)c3c(OC(C)=O)cc(OC(C)=O)cc3oc2c1`, for which the MIC in experiment [1] is more than 128 µg/mL; in experiment [2] it was more than 128 µg/mL; in experiment [3], 64 µg/mL (≈ 173 µM); in experiment [5] it was 4 µg/mL (≈ 10.8 µM); in experiment [7] it was more than 128 µg/mL; in experiment [8], 128 µg/mL (≈ 346 µM). Also, the IC50 in experiment [4] and in experiment [6] was more than 100 µM in each case.

Consider `O=c1c2ccccc2oc2cccc(O)c12`, for which the MIC in experiment [1] is more than 128 µg/mL; in experiment [2] it was more than 128 µg/mL; in experiment [3], more than 128 µg/mL; in experiment [5] it was 128 µg/mL (≈ 603 µM); in experiment [7], more than 128 µg/mL; in experiment [8], more than 128 µg/mL. Also, the IC50 in experiment [4] and in experiment [6] was more than 100 µM in each case.

As for `CC(=O)Oc1cc(OC(C)=O)c2c(=O)c3cc(OC(C)=O)ccc3oc2c1`, the MIC in experiment [1], in experiment [2], in experiment [3], in experiment [5], in experiment [7] and in experiment [8] was more than 128 µg/mL in each case. Also, the IC50 in experiment [4] and in experiment [6] was more than 100 µM each time.

As to `CC(=O)Oc1cccc2oc3ccccc3c(=O)c12`, the MIC in experiment [1] is more than 128 µg/mL; in experiment [2] it was more than 128 µg/mL; in experiment [3], more than 128 µg/mL; in experiment [5] it was 128 µg/mL (≈ 503 µM); in experiment [7] it was more than 128 µg/mL; in experiment [8], more than 128 µg/mL. Also, the IC50 in experiment [4] was more than 100 µM; in experiment [6], 78 µM.

Consider `O=c1c2ccccc2oc2cc(O)cc(O)c12`, for which the MIC in experiment [1] is more than 128 µg/mL; in experiment [2], more than 128 µg/mL; in experiment [3], 64 µg/mL (≈ 280 µM); in experiment [5], 16 µg/mL (≈ 70.1 µM); in experiment [7] it was more than 128 µg/mL; in experiment [8], 64 µg/mL (≈ 280 µM). The IC50 in experiment [4] and in experiment [6] was more than 100 µM throughout.

With `CC(=O)Oc1cc(OC(C)=O)c2c(=O)c3cccc(OC(C)=O)c3oc2c1`, the MIC in experiment [1], in experiment [2], in experiment [3], in experiment [5], in experiment [7] and in experiment [8] was more than 128 µg/mL each time. Moreover, the figures for the IC50 in experiment [4] and in experiment [6] were more than 100 µM and 92 µM, respectively.

On to `O=c1c2ccc(O)cc2oc2cc(O)cc(O)c12`, for which the MIC in experiment [1] was more than 128 µg/mL; in experiment [2], more than 128 µg/mL; in experiment [3], 64 µg/mL (≈ 262 µM); in experiment [5], 2 µg/mL (≈ 8.19 µM); in experiment [7], more than 128 µg/mL; in experiment [8], 32 µg/mL (≈ 131 µM). The IC50 in experiment [4] and in experiment [6] was more than 100 µM in each case.

On to `O=c1c2cccc(O)c2oc2cc(O)cc(O)c12`, for which the MIC in experiment [1] is more than 128 µg/mL; in experiment [2], more than 128 µg/mL; in experiment [3] it was more than 128 µg/mL; in experiment [5], 16 µg/mL (≈ 65.5 µM); in experiment [7] it was more than 128 µg/mL; in experiment [8], more than 128 µg/mL. Moreover, the IC50 in experiment [4] and in experiment [6] was more than 100 µM throughout.

As for `CC[C@H]1OC(=O)[C@H](C)[C@@H](O[C@H]2C[C@@](C)(OC)[C@@H](O)[C@H](C)O2)[C@H](C)[C@@H](O[C@@H]2O[C@H](C)C[C@H](N(C)C)[C@H]2O)[C@](C)(O)C[C@@H](C)CN(C)[C@H](C)[C@@H](O)[C@]1(C)O` [AZITHROMYCIN], the MIC was less than 0.125 µg/mL in experiment [1]; less than 0.125 µg/mL in experiment [2]; 1 µg/mL (≈ 1.34 µM) in experiment [3]; less than 0.125 µg/mL in experiment [5]; 2 µg/mL (≈ 2.67 µM) in experiment [7]; 1 µg/mL (≈ 1.34 µM) in experiment [8].

For the compound `CC(=O)Oc1cc(OC(C)=O)c2c(=O)c3c(OC(C)=O)cccc3oc2c1`, the MIC is more than 128 µg/mL in experiment [1]; more than 128 µg/mL in experiment [2]; 128 µg/mL (≈ 346 µM) in experiment [3]; 128 µg/mL (≈ 346 µM) in experiment [5]; more than 128 µg/mL in experiment [7]; more than 128 µg/mL in experiment [8]. Also, the IC50 in experiment [4] came to 93 µM; in experiment [6], 62 µM.

Turning to `CC(=O)Oc1cc(OC(C)=O)c2c(=O)c3ccccc3sc2c1`, the MIC in experiment [1] is more than 128 µg/mL; in experiment [2], more than 128 µg/mL; in experiment [3] it was more than 128 µg/mL; in experiment [5], 64 µg/mL (≈ 195 µM); in experiment [7] it was more than 128 µg/mL; in experiment [8], more than 128 µg/mL. Also, the IC50 in experiment [4] and in experiment [6] was more than 100 µM throughout.

In the case of `O=c1c2ccc(O)cc2oc2cccc(O)c12`, the MIC was more than 128 µg/mL in experiment [1]; more than 128 µg/mL in experiment [2]; 32 µg/mL (≈ 140 µM) in experiment [3]; 8 µg/mL (≈ 35.1 µM) in experiment [5]; more than 128 µg/mL in experiment [7]; more than 128 µg/mL in experiment [8]. The IC50 in experiment [4] came to 93 µM; in experiment [6], 75 µM.
